The values below come from ChEMBL document CHEMBL6153131, “Rational Design and Optimization of a Potent IDO1 Proteolysis Targeting Chimera (PROTAC)” (J Med Chem, 2025).

Active and inactive are the calls of the source. The rule behind the calls is not given here. Some results are limits rather than exact numbers.

The subject of assay [1] is U-87MG ATCC. In words: Inhibition of kynurenine production in human U87 cells at 25 nM pretreated with IFN-gamma for 24 hrs followed by compound addition and measured after 24 hrs by Ehrlich's reagent based analysis. Format: functional, cell-based.
Assay [2] concerns the target T1, Protein cereblon/Indoleamine 2,3-dioxygenase 1 (Homo sapiens, UniProt P14902+Q96SW2). Description: PROTAC activity at CRBN/N-terminal HiBiT-tagged IDO1 (unknown origin) transfected in human U87 cells assessed as induction of IDO1 degradation pretreated with IFN-gamma for 24 hrs followed by compound addition and measured after 24 hrs by Nano-Glo HiBiT assay. It is filed as cell-based. The procedure, abridged:
(§1)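 U87 cells carrying HiBiT knocked in by CRISPR/Cas9 at the IDO1 N-terminus, treated for 24 h. Degradation read as loss of luminescence. DC50 fitted from the lowest concentration up to maximal degradation, excluding hook-effect points; triplicate mean ± SD.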
Target sequence in this assay (P14902 whole entry): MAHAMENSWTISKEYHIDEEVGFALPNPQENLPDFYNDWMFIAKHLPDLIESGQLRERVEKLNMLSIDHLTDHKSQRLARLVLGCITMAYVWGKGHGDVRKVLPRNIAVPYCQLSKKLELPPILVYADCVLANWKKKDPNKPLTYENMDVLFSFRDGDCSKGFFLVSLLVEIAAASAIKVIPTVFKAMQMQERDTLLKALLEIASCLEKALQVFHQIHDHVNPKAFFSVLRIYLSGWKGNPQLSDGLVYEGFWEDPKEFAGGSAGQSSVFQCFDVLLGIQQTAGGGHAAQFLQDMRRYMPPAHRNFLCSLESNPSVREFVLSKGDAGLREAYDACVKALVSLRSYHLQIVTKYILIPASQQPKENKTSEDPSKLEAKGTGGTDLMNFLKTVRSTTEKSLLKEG
Target sequence in this assay (Q96SW2 whole entry): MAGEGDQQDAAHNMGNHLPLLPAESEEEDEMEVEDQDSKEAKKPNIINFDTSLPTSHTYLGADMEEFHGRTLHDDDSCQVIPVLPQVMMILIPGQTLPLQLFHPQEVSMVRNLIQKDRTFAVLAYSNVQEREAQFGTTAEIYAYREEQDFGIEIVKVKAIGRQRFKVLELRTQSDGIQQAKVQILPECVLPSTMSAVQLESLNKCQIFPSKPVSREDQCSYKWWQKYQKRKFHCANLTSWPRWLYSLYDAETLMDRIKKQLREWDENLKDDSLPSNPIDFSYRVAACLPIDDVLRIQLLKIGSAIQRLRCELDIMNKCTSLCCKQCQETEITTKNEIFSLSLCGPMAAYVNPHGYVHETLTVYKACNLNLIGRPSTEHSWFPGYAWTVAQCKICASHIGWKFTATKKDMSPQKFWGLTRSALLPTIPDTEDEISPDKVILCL

The target of assay [3] is T1, Protein cereblon/Indoleamine 2,3-dioxygenase 1. In words: PROTAC activity at CRBN/N-terminal HiBiT-tagged IDO1 (unknown origin) transfected in human U87 cells assessed as induction of IDO1 degradation by measuring maximum efficacy pretreated with IFN-gamma for 24 hrs followed by compound addition and measured after 24 hrs by Nano-Glo HiBiT assay relative to control. It is filed as cell-based. The procedure, abridged:
as §1
Target sequence in this assay (P14902 whole entry, looked up): as the sequence (P14902 whole entry) above
Target sequence in this assay (Q96SW2 whole entry, looked up): as the sequence (Q96SW2 whole entry) above

Assay [4] shares this target. In words: PROTAC activity at CRBN/IDO1 in human U87 cells assessed as induction of IDO1 degradation by measuring remaining activity at 25 nM pretreated with IFN-gamma for 24 hrs followed by compound addition and measured after 24 hrs by Western blotting analysis (reference value: 100%). It is filed as cell-based.
Target sequence in this assay (P14902 whole entry, looked up): as the sequence (P14902 whole entry) above
Target sequence in this assay (Q96SW2 whole entry, looked up): as the sequence (Q96SW2 whole entry) above
The target is the same in assay [5]. Description: PROTAC activity at CRBN/IDO1 in human U87 cells assessed as induction of IDO1 degradation by measuring remaining activity at 50 nM pretreated with IFN-gamma for 24 hrs followed by compound addition and measured after 24 hrs by Western blotting analysis (reference value: 100%). Format: cell-based.
Target sequence in this assay (P14902 whole entry, looked up): as the sequence (P14902 whole entry) above
Target sequence in this assay (Q96SW2 whole entry, looked up): as the sequence (Q96SW2 whole entry) above
Assay [6] has the same target. In words: PROTAC activity at CRBN/IDO1 in human U87 cells assessed as induction of IDO1 degradation by measuring remaining activity at 100 nM pretreated with IFN-gamma for 24 hrs followed by compound addition and measured after 24 hrs by Western blotting analysis (reference value: 100%). It is filed as cell-based.
Target sequence in this assay (P14902 whole entry, looked up): as the sequence (P14902 whole entry) above
Target sequence in this assay (Q96SW2 whole entry, looked up): as the sequence (Q96SW2 whole entry) above
For assay [7] the target is unchanged. Description: PROTAC activity at CRBN/IDO1 in human PDX-6 cells assessed as induction of IDO1 degradation at 100 nM pretreated with IFN-gamma for 24 hrs followed by compound addition and measured after 24 hrs by Western blotting analysis. Format: cell-based.
Target sequence in this assay (P14902 whole entry, looked up): as the sequence (P14902 whole entry) above
Target sequence in this assay (Q96SW2 whole entry, looked up): as the sequence (Q96SW2 whole entry) above
Assay [8] shares this target. In words: PROTAC activity at CRBN/IDO1 in human PDX-38 cells assessed as induction of IDO1 degradation at 100 nM pretreated with IFN-gamma for 24 hrs followed by compound addition and measured after 24 hrs by Western blotting analysis. Format: cell-based.
Target sequence in this assay (P14902 whole entry, looked up): as the sequence (P14902 whole entry) above
Target sequence in this assay (Q96SW2 whole entry, looked up): as the sequence (Q96SW2 whole entry) above
Assay [9] has the same target. Description: PROTAC activity at CRBN/IDO1 in human U87 cells overexpressing GFP-fused IDO1 assessed as induction of IDO1 degradation at 100 nM pretreated with IFN-gamma for 24 hrs followed by compound addition and measured after 24 hrs by Western blotting analysis. Format: cell-based.
The target is the same in assay [10]. Description: PROTAC activity at CRBN/IDO1 in human PC-3 cells assessed as induction of IDO1 degradation at 100 nM pretreated with IFN-gamma for 24 hrs followed by compound addition and measured after 24 hrs by Western blotting analysis. Format: cell-based.
Assay [11] shares this target. Description: PROTAC activity at CRBN/IDO1 in human KNS-42 cells assessed as induction of IDO1 degradation at 100 nM pretreated with IFN-gamma for 24 hrs followed by compound addition and measured after 24 hrs by Western blotting analysis. Format: cell-based.
For assay [12] the target is unchanged. Description: PROTAC activity at CRBN/IDO1 in human MDA-MB-231 cells assessed as induction of IDO1 degradation at 100 nM pretreated with IFN-gamma for 24 hrs followed by compound addition and measured after 24 hrs by Western blotting analysis. Format: cell-based.
Assay [13] has the same target. In words: PROTAC activity at CRBN/IDO1 in human SW1990 cells assessed as induction of IDO1 degradation at 100 nM pretreated with IFN-gamma for 24 hrs followed by compound addition and measured after 24 hrs by Western blotting analysis. Format: cell-based.
Assay [14] has the same target. Description: PROTAC activity at CRBN/IDO1 in human SK-OV-3 cells assessed as induction of IDO1 degradation at 100 nM pretreated with IFN-gamma for 24 hrs followed by compound addition and measured after 24 hrs by Western blotting analysis. It is filed as cell-based.
Assay [15] shares this target. In words: PROTAC activity at CRBN/IDO1 in human U87 cells assessed as induction of IDO1 degradation by measuring remaining activity at 0.001 uM pretreated with IFN-gamma for 24 hrs followed by compound addition and measured after 24 hrs by Western blotting analysis (reference value: 100%). Format: cell-based. The essentials: (§2)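 U87 cells given an extended dose range of PROTAC for 24 h, then Western blot for IDO1. IFNγ-induced IDO1 levels normalised to untreated samples. n = 3 independent experiments; mean ± SEM.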

Assay [16] shares this target. Description: PROTAC activity at CRBN/IDO1 in human U87 cells assessed as induction of IDO1 degradation by measuring remaining activity at 0.003 uM incubated for 24 hrs by Western blotting analysis (reference value: 100%). It is filed as cell-based.
For assay [17] the target is unchanged. Description: PROTAC activity at CRBN/IDO1 in human U87 cells assessed as induction of IDO1 degradation by measuring remaining activity at 0.01 uM pretreated with IFN-gamma for 24 hrs followed by compound addition and measured after 24 hrs by Western blotting analysis (reference value: 100%). Format: cell-based. The procedure, abridged:
as §2

Assay [18] shares this target. Description: PROTAC activity at CRBN/IDO1 in human U87 cells assessed as induction of IDO1 degradation by measuring remaining activity at 0.03 uM pretreated with IFN-gamma for 24 hrs followed by compound addition and measured after 24 hrs by Western blotting analysis (reference value: 100%). Format: cell-based. The essentials:
as §2

For assay [19] the target is unchanged. Description: PROTAC activity at CRBN/IDO1 in human U87 cells assessed as induction of IDO1 degradation by measuring remaining activity at 0.1 uM pretreated with IFN-gamma for 24 hrs followed by compound addition and measured after 24 hrs by Western blotting analysis (reference value: 100%). Format: cell-based. The essentials: as §2
For assay [20] the target is unchanged. Description: PROTAC activity at CRBN/IDO1 in human U87 cells assessed as induction of IDO1 degradation by measuring remaining activity at 0.3 uM pretreated with IFN-gamma for 24 hrs followed by compound addition and measured after 24 hrs by Western blotting analysis (reference value: 100%). It is filed as cell-based. The essentials:
as §2

The target is the same in assay [21]. In words: PROTAC activity at CRBN/IDO1 in human U87 cells assessed as induction of IDO1 degradation by measuring remaining activity at 1 uM pretreated with IFN-gamma for 24 hrs followed by compound addition and measured after 24 hrs by Western blotting analysis (reference value: 100%). Format: cell-based. The procedure, abridged: as §2
Assay [22] shares this target. Description: PROTAC activity at CRBN/IDO1 in human U87 cells assessed as induction of IDO1 degradation by measuring remaining activity at 3 uM pretreated with IFN-gamma for 24 hrs followed by compound addition and measured after 24 hrs by Western blotting analysis (reference value: 100%). Format: cell-based. The essentials:
as §2

The target is the same in assay [23]. In words: PROTAC activity at CRBN/IDO1 in human U87 cells assessed as induction of IDO1 degradation by measuring remaining activity at 10 uM pretreated with IFN-gamma for 24 hrs followed by compound addition and measured after 24 hrs by Western blotting analysis (reference value: 100%). It is filed as cell-based. The procedure, abridged: as §2
Assay [24] has the same target. Description: PROTAC activity at CRBN/IDO1 in human U87 cells assessed as induction of IDO1 degradation by measuring maximum efficacy at 300 nM pretreated with IFN-gamma for 24 hrs followed by compound addition and measured after 24 hrs by Western blotting analysis relative to control. Format: cell-based. The essentials:
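IDO1 in U87 cells induced with 50 ng/mL human IFN-γ, then compound given across an extended dose range for 24 h. IDO1 and GAPDH read by Western blot; IDO1 levels normalized to untreated; DC50 from n = 3 independent experiments.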

Assay [25] has as its system U-87MG ATCC. Description: Inhibition of kynurenine production in human U87 cells […] and measured after 24 hrs by Ehrlich's reagent based analysis. The conditions noted are these: dose 0.001-10 µM. It is filed as functional, cell-based. The essentials: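 U87 cells plated, then 24 h later given compound with 50 ng/mL IFN-γ for a total of 24 h. Supernatant kynurenine measured with Ehrlich's reagent; cells without IFN-γ as control; mean ± SEM, Tukey's test.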

Assay [26] relates to Kelly. In words: Downregulation of ADO protein level in human Kelly cells at 1 uM incubated for 24 hrs by proteomics analysis. Format: functional, cell-based.
Assay [27] deals with Kelly. In words: Downregulation of EPHX2 protein level in human Kelly cells at 1 uM incubated for 24 hrs by proteomics analysis. It is filed as functional, cell-based.
For assay [28], the system named is Kelly. In words: Downregulation of CDK8 protein level in human Kelly cells at 1 uM incubated for 24 hrs by proteomics analysis. Format: functional, cell-based.
The subject of assay [29] is Kelly. In words: Downregulation of SALL4 protein level in human Kelly cells at 1 uM incubated for 24 hrs by proteomics analysis. Format: functional, cell-based.
The target in assay [30] is Indoleamine 2,3-dioxygenase 1 (Homo sapiens) (UniProt P14902). In words: Binding affinity to 6His-tagged recombinant IDO1 (unknown origin) assessed as binary complex formation by measuring half life by Biolayer Interferometry assay.
Chain of Indoleamine 2,3-dioxygenase 1 (Homo sapiens) (P14902 whole entry, looked up): as the sequence (P14902 whole entry) above
For assay [31], the target named is T1, Protein cereblon/Indoleamine 2,3-dioxygenase 1. In words: Binding affinity to CRBN/6His-tagged recombinant IDO1 (unknown origin) assessed as ternary complex formation by measuring half life by Biolayer Interferometry assay. It is filed as protein assay.
Assay [32] deals with Protein cereblon (Homo sapiens, UniProt Q96SW2). In words: Binding affinity to CRBN (unknown origin) assessed as dissociation constant by Biolayer Interferometry assay.
Chain of Protein cereblon (Q96SW2 whole entry): as the sequence (Q96SW2 whole entry) above

As for `C[C@@H](C(=O)Nc1ccc(Cl)cc1)[C@H]1CC[C@@H](c2ccnc3ccc(F)cc32)CC1`, the inhibition entry in assay [1] is “Active”.
On to `C[C@@H](C(=O)Nc1cccc(OC2CCN(C(=O)CN3CCC(N4CCN(c5ccc6c(c5)C(=O)N(C5CCC(=O)N(C)C5=O)C6=O)CC4)CC3)CC2)c1)[C@H]1CC[C@@H](c2ccnc3ccc(F)cc32)CC1` (stereo partly drawn), for which, in assay [2], the DC50 was > 10000 nM. In [3], the Emax is < 10%. Also, the results for the Activity in [4], in assay [5] and in assay [6] were 99%, 125% and 162%, respectively. Also, the outcome in assay [7], in [8], in assay [9], in [10], in [11] and in assay [12] was inactive. Also, the outcome in [13] and in [14] was inactive.
For the molecule `C[C@@H](C(=O)Nc1cccc(OC2CCN(C(=O)CN3CCC(CN4CCN(c5ccc6c(c5)C(=O)N(C5CCC(=O)NC5=O)C6=O)CC4)CC3)CC2)c1)[C@H]1CC[C@@H](c2ccnc3ccc(F)cc32)CC1` (stereo partly drawn), in assay [2], the DC50 came to 20 nM. In addition, the Emax was 67% in assay [3] and 68% in assay [24]. The Activity in assay [15] was 93%; in assay [16], 88%; in assay [17], 84%; in assay [18] it was 71%; in [19], 47%; in assay [20] it was 32%. For the same molecule, the Activity came out at 37% in assay [21], 57% in assay [22] and 93% in [23]. Moreover, in assay [25], the inhibition result is “Dose-dependent-effect”. Further, the outcome in assay [26], in assay [27], in assay [28] and in assay [29] was Active. Further, the T1/2 was 53 s in [30] and 4.27 min in assay [31].
For the molecule `C[C@@H](C(=O)Nc1ccc(OC2CCN(C(=O)CCOCCOCCNc3cccc4c3C(=O)N(C3CCC(=O)NC3=O)C4=O)CC2)cc1)[C@H]1CC[C@@H](c2ccnc3ccc(F)cc32)CC1` (stereo partly drawn), the DC50 in assay [2] was found to be 430 nM. Besides, the Emax in assay [3] was 79%. Besides, the Kd in assay [32] was found to be 290 nM.
For `C[C@@H](C(=O)Nc1ccc(OC2CCN(C(=O)CN3CCC(N4CCN(c5ccc6c(c5)C(=O)N(C5CCC(=O)NC5=O)C6=O)CC4)CC3)CC2)cc1)[C@H]1CC[C@@H](c2ccnc3ccc(F)cc32)CC1` (stereo partly drawn), the DC50 in assay [2] stood at 34 nM. For the same molecule, the maximal response (Emax) in assay [3] is 21%.
